Source: PubChem BioAssay (several laboratories)
Cav32 inh: Cav3.2 calcium influx blockers – cell-based, Fluo-4 calcium fluorescence, FDSS, MLSMR library, primary screen; Voltage-dependent T-type calcium channel subunit alpha-1H (Homo sapiens), O95180; Cav3.2-expressing cells; stronger effect = lower value; B-score at 10 µM; 4% of 100,000 active; AID 449739, 2010;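 active = single-dose well whose peak fluorescence ratio is a statistical outlier from its plate by either plate-standardised score or position-corrected B-score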
Target sequence (O95180 whole entry, looked up): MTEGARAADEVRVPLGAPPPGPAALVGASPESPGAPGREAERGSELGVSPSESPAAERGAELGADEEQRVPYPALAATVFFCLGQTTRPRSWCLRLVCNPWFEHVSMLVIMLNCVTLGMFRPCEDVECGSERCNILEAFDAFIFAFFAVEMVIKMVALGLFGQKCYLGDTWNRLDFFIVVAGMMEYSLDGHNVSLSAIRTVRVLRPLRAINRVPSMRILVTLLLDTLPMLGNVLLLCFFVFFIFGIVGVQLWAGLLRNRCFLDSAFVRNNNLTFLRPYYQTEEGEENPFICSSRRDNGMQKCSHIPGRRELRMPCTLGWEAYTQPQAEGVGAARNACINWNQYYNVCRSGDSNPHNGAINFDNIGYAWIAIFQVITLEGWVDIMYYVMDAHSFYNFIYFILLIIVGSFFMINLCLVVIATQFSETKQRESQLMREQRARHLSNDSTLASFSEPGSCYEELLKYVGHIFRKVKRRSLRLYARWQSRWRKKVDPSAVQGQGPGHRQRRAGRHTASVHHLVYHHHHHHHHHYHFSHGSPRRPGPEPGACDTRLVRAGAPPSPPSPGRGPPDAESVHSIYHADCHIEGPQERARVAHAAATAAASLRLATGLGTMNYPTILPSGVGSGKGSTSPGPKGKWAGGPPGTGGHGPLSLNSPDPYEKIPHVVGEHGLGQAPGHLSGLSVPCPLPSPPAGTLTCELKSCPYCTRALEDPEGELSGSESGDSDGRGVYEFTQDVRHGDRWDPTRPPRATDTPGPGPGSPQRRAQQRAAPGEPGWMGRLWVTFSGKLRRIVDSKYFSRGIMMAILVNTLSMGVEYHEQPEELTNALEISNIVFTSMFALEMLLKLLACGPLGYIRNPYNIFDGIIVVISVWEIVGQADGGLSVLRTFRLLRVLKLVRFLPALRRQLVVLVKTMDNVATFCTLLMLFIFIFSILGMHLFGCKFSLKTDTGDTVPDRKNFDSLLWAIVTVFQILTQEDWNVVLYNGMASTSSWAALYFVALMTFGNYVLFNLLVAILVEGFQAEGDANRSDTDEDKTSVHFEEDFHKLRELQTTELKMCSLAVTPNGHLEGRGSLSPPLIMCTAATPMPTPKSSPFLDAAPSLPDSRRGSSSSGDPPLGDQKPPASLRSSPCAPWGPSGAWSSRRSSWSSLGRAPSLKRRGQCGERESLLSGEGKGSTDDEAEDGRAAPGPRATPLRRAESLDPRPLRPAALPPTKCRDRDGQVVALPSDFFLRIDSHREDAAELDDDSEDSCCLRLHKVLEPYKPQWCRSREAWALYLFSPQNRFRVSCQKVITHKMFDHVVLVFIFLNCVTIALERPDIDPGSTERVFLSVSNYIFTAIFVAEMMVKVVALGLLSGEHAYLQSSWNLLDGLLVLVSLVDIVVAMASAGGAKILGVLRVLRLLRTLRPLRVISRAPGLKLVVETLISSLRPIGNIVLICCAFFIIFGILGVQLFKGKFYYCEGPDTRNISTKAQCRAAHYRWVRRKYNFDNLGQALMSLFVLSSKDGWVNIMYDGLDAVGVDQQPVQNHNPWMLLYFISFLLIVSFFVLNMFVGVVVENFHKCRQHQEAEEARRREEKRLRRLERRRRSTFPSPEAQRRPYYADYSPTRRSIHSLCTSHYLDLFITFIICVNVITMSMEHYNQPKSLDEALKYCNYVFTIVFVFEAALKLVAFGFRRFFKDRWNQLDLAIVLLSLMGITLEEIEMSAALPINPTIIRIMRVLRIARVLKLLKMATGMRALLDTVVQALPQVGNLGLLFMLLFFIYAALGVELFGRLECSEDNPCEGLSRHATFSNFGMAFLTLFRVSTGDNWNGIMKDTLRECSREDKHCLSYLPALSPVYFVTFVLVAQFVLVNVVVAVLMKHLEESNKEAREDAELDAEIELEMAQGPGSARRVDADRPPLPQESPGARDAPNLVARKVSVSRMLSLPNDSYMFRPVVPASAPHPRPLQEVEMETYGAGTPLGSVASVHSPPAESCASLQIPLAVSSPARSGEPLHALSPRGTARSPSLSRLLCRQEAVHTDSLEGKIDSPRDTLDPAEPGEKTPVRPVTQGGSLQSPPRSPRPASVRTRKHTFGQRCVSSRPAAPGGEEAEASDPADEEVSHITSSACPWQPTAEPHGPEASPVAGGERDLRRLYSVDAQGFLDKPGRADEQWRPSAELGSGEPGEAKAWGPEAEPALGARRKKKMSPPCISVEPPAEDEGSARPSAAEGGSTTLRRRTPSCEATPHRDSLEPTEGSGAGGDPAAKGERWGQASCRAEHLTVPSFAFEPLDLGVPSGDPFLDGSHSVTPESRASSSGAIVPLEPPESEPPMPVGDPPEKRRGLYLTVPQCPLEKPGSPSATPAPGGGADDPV
HUVEC prolif 384: inhibitors of HUVEC proliferation, primary screen, cell-based, 384-well; CellTiter-Glo luminescence, 72 h; stronger effect = lower value; viability, % at 10 µM (by protocol); 1.1% of 86,000 active; AID 648, 2007;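 active = viability at or below 30%; inactive = viability above 30%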
H69AR inhibit: proliferation blockers of H69AR lung cancer cells, primary screen, cell-based, human, 86K library | H69AR lung tumor viability, ATP luminescence, 72 h; stronger effect = lower value | viability, % at 10 µM | 6% of 85,000 active | AID 598, 2007;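 active = viability at or below 40%; inactive = viability above 40%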;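 note: multidrug resistant small cell line overexpressing MRP-1 efflux transporter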
bCat KO growth: primary screen for growth suppressors in beta-catenin knockout HCT116 cells (colon tumor, human); 1.5% of 140,000 active; viability, % at 10 µM; HCT116 beta-catenin knockout viability, CellTiter-Glo, 60 h; stronger effect = lower value; AID 818, 2007;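 active = viability at or under a set limit, the compound median less 4 SD, cut at about 6% in these data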
Lung fibro prol: antiproliferative effect on LL 47 fibroblasts – human, LL 47 cells, CellTiter-Glo luminescence, primary screen | viability, % at 10 µM | 1.1% of 85,000 active | LL 47 human lung fibroblast viability, ATP luminescence; stronger effect = lower value;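 active = viability at or below 50% in the single dose screen; inactive = viability above 50%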;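 note: compound exposure lasted 72 h before the ATP readout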
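Material: human LL 47 lung fibroblast cells; quantity: 1,150 cells/well; medium: IMEM plus 15% FBS; doses: 0.1% DMSO in all compound wells; timing: overnight attachment after seeding, then 72 h compound exposure at 37 °C; detection: CellTiter-Glo luminescence; measure: % viability of median cell-only signal; controls: cell-only wells, no compound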
HCT116 PTEN-null: growth suppression of PTEN-null HCT116, primary screen, cell-based, CellTiter-Glo; HCT116 PTEN-null viability, 60 h; stronger effect = lower value; viability, % at 10 µM; 1.2% of 140,000 active; AID 827, 2007;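 active = viability at or below a set limit, 4 SD under the median of all tested compounds, cut at about 3.7% in these data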;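 note: PTEN knockout HCT116 line with beta catenin targeted HCT116 as companion control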
Numbers stand for hits; . = inactive; / = no result given. Shown are actives, neighbours in structure and some others; about 7.1% of the full set was active somewhere.

SMILES	Cav32 inh	HUVEC prolif 384	H69AR inhibit	bCat KO growth	Lung fibro prol	HCT116 PTEN-null
CC1CC(C)(C)N(C(=O)CSc2ccc(-c3ccc(F)cc3)nn2)c2ccccc21 (centres undefined)	.	/	/	4.9	/	.
O=S(=O)(Nc1cc(Sc2cccc3cccnc23)c(O)c2ccccc12)c1ccccc1	/	/	/	1.3	/	1.2
CCOC(=O)Cn1c2ccc(OC)cc2c2nc3ccccc3nc21	.	.	24	.	.	.
CC(NC(=O)c1ccco1)C1COc2ccccc2O1 (centres undefined)	.	.	.	.	.	.
CCc1ccc(N/C(SCc2cccc(F)c2)=C(/C#N)C(=O)NCc2ccco2)cc1	-3.6	.	.	.	.	.
Cc1cccc(CSc2nc3sc(C)c(C)c3c(=O)n2Cc2ccco2)c1	-4.2	.	.	.	.	.
COc1ccccc1CN=Cc1[nH]c2ccc(Br)c(Cl)c2c1O	.	.	25	.	.	.
O=C(c1cc(-c2cccs2)nc2ccccc12)N1CCN(S(=O)(=O)c2cccc(F)c2)CC1	.	.	21	.	.	.
O=c1c2ccccc2nc(-c2ccco2)n1Cc1ccccc1	.	.	.	.	.	.
Cc1ccc(S(=O)(=O)Cc2ccc(C(=O)N3CCN(c4ccc(F)cc4)CC3)o2)cc1	.	.	20	.	.	.
CCc1cc2c(=O)[nH]c(N3CCCC3)nc2s1	/	/	/	.	/	.
CC(=O)Nc1cccc(C(=O)/C=C/c2cccs2)c1	/	/	/	1.5	/	1.6
Cc1ccc(-c2cc(C(=O)NCc3ccc4c(c3)OCO4)no2)cc1	.	.	.	.	.	.
CC(C)(C)c1nnc2sc(SCC(=O)N3CCCc4ccccc43)nn2c1=O	.	.	17	.	.	.
CCCCNC(=O)c1onc(CSc2ccccn2)c1C(=O)NCCCC	.	/	/	/	/	/
CCOC(=O)c1ccccc1NC1CC(=O)N(c2ccccc2C)C1=O (centres undefined)	.	.	.	.	.	.
CC(=O)Nc1cccc(C(=O)/C=C/c2ccc(Br)cc2)c1	/	/	/	1.5	/	1.3
Cc1ccccc1NC(=O)c1cc(C(=O)c2cc(Cl)ccc2O)cn(-c2ccccc2C)c1=O	/	/	/	.	/	.
CC(C)(C)c1nnc2sc(SCC(=O)c3cccs3)nn2c1=O	.	.	14	.	.	.
O=C(N/N=C/c1ccc(Br)cc1)c1ccccc1-n1cccc1	.	.	21	.	.	.
CCOC(=O)c1cnn(-c2nc(OCC)cc(OCC)n2)c1C	/	/	/	.	/	.
COC(=O)c1cc(=O)n(CCc2ccc(OC)c(OC)c2)c(=Nc2ccc(F)c(Cl)c2)s1	.	7.5	1.1	2.4	10	3.7
Cc1ccc(S(=O)(=O)N(Cc2cc3cc4c(cc3[nH]c2=O)OCCO4)CC2CCCO2)cc1 (centres undefined)	.	.	.	.	.	.
Cn1c(=O)c2c(nc(N3CCN(Cc4ccccc4)CC3)n2CCCc2ccccc2)n(C)c1=O	.	.	.	.	.	.
CN(C)S(=O)(=O)N1CCN(C(=O)c2cccs2)CC1	/	.	.	.	.	.
SMILES	Cav32 inh	HUVEC prolif 384	H69AR inhibit	bCat KO growth	Lung fibro prol	HCT116 PTEN-null
CC(C)(C)n1nnnc1C(c1cccs1)N(Cc1ccccc1)Cc1cccnc1 (centres undefined)	-4.57	.	.	.	.	.
COc1cc(/C=N/NC(=O)c2cccnc2)ccc1OC(=O)c1ccc2c(c1)OCO2	.	/	/	.	/	.
COc1ccc(NC(C)C(=O)Nc2ccc(C(C)(C)C)cc2)cc1Cl (centres undefined)	-6	/	/	.	/	.
CC(C)(C)OC(=O)COc1cc(OCC(=O)OC(C)(C)C)c2c(=O)cc(-c3ccccc3)oc2c1	-4	/	/	1.5	/	1.7
COC1(OC)N=C(N)C2(C#N)C(c3ccc4c(c3)OCO4)C12C#N (centres undefined)	.	.	32.9	.	.	.
CC(=O)/C(=N/Nc1ccccc1)Sc1nnc(C(O)c2ccccc2)n1-c1ccccc1 (centres undefined)	/	/	/	.	/	.
CC1(C)Cc2c(c(N3CCOCC3)nc3snc(N)c23)CO1	.	.	.	1.9	3.5	1.9
Cc1ccc(C)c(C(=O)COc2ccccc2[N+](=O)[O-])c1	/	/	/	1.9	/	1.6
CC1CCCN(Cc2c(O)ccc3c(=O)c(-c4nc5ccccc5s4)c(N)oc23)C1 (centres undefined)	.	/	/	1.0	/	0.9
O=C1C2CC=CCC2C(=O)N1Cc1ccccc1Cl (centres undefined)	/	/	/	.	/	.
Cc1ccc(C(=O)N/N=C/c2nc3ccccc3n2C)cc1	.	/	/	.	/	.
Cc1cc(C(=O)NC2CCCCC2)c(C)n1-c1ccc(F)cc1	/	/	/	.	/	.
CN1CCN(Cc2c(O)ccc3c(-c4ccccc4)cc(=O)oc23)CC1	.	.	.	.	.	.
O=C(Nc1c(Cl)ccc2nsnc12)c1cccnc1	/	/	/	.	/	.
CCS(=O)(=O)N1Cc2ccccc2CC1C(=O)Nc1nnc(SCc2ccc(F)cc2)s1 (centres undefined)	/	/	/	.	/	.
Cc1ccc(S(=O)(=O)n2ccc(-c3cccc(OCc4c(F)cccc4Cl)c3)n2)cc1	.	/	/	.	/	.
CCn1cc(/C=N/NS(=O)(=O)c2ccc(OC)cc2)c(C)n1	.	/	/	.	/	.
Cc1ccc(-c2csc(NC(=O)C3=NN(c4ccccc4)C(=O)CC3)n2)cc1	/	/	/	.	/	.
CCCCC(CCCC)=N/N=C/c1c(O)n(CC)c2cc(C3=NNC(=O)CC3)ccc12	.	.	33.3	.	.	.
CCOC(=O)C(=Cc1cc(=O)c(OC)co1)C(=O)OCC	/	/	/	1.9	/	1.4
COC1(OC)N=C(N)C2(C#N)C(c3ccc(C)cc3)C12C#N (centres undefined)	.	.	.	.	.	.
CN(C)c1ccc(-c2nnn(CC(=O)N3c4ccccc4CCc4ccccc43)n2)cc1	.	.	39.2	.	.	.
O=S(=O)(c1ccccc1)N1CCN(c2nc(-c3cccs3)nc3ccccc23)CC1	/	/	/	.	/	.
COc1ccc2[nH]c(=O)c(CN(Cc3cccs3)S(=O)(=O)c3c(C)ccc4nsnc34)cc2c1	.	.	2.7	.	.	.
CCCCCOC(=O)Cn1c(=O)c2c(nc(N3CCOCC3)n2C)n(C)c1=O	.	.	35	.	.	.
CCCOc1ccc(C(O)C(CN2CCOCC2)c2ccccc2)cc1 (centres undefined)	.	.	.	.	.	.
